Source: ChEMBL document CHEMBL4138313 (J Med Chem, 2018)
Calls of active or inactive are those of the source. The rule behind the calls is not given here.

Legend:
[1] = target: T1, Poly [ADP-ribose] polymerase tankyrase-1 (Homo sapiens, UniProt O95271); test: Inhibition of human N-terminal GST-tagged TNKS1 (1001 to 1327 residues) expressed in baculovirus infected sf9 cells using histone as substrate after 1 hr by streptavidin-horseradish peroxidase-based luminescence assay
T1 sequence (O95271 whole entry): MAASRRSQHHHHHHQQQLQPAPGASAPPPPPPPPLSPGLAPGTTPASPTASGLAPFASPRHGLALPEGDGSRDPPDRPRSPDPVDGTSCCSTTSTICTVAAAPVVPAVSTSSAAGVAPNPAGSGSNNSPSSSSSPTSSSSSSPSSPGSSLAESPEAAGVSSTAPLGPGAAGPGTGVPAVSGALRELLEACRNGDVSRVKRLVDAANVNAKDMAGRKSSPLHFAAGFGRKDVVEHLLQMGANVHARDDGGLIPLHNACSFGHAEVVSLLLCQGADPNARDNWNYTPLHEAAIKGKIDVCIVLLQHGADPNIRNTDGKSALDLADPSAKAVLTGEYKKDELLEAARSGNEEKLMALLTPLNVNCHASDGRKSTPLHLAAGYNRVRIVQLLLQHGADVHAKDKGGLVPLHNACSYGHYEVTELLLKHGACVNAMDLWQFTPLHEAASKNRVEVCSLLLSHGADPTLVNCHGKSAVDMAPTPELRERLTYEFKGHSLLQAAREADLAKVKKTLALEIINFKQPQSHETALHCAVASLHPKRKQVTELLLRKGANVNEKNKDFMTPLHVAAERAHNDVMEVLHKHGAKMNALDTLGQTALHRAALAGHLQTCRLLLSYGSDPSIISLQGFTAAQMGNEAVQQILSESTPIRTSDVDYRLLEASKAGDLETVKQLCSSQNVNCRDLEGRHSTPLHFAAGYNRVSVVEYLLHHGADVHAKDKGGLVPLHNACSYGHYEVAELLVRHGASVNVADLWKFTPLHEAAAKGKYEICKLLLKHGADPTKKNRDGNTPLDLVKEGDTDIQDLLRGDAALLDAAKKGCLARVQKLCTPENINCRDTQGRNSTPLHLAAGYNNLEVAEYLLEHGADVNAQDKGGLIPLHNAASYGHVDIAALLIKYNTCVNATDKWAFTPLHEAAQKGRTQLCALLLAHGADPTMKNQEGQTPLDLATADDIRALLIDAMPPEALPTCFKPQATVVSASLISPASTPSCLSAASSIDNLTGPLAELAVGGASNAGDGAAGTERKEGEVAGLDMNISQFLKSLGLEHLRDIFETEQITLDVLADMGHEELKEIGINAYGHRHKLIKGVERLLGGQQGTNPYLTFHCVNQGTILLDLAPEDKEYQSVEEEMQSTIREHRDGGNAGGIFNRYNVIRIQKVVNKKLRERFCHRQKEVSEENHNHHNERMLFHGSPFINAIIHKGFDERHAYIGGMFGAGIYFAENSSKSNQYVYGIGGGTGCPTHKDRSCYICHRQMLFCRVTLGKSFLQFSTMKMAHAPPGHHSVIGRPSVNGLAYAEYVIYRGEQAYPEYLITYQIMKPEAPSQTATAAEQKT

[2] = target: T2, Poly [ADP-ribose] polymerase tankyrase-2 (Homo sapiens) (UniProt Q9H2K2); test: Inhibition of human N-terminal GST-tagged TNKS2 (667 to 1166 residues) expressed in baculovirus infected sf9 cells at 10 uM using histone as substrate after 1 hr by streptavidin-horseradish peroxidase-based luminescence assay
T2 sequence (whole entry): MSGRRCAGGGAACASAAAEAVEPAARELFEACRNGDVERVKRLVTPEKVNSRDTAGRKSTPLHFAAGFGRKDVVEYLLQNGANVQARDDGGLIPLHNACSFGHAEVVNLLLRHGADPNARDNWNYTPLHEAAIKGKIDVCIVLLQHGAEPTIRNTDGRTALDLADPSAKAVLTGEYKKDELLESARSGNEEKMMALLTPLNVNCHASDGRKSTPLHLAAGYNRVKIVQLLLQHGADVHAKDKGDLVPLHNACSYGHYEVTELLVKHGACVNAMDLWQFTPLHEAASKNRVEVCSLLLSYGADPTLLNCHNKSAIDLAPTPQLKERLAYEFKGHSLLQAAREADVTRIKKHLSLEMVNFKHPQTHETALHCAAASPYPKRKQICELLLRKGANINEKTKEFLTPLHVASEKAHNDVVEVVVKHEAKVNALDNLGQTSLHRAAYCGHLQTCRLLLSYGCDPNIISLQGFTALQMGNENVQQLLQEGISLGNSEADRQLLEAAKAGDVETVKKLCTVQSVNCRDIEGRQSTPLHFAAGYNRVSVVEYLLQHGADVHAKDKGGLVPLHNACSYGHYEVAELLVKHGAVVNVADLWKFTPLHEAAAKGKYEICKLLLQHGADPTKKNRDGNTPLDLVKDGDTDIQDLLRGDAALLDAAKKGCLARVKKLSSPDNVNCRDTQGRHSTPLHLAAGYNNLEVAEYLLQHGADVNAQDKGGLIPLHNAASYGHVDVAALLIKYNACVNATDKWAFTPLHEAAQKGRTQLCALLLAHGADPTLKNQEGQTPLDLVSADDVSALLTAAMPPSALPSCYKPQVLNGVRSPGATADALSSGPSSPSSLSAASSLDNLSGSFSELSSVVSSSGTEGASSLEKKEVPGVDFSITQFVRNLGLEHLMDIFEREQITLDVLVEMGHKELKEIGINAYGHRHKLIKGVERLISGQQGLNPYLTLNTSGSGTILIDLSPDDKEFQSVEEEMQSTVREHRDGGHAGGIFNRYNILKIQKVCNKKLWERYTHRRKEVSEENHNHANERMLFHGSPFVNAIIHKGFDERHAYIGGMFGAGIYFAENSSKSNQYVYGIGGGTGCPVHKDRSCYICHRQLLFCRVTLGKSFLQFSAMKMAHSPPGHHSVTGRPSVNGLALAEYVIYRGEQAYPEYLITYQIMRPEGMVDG
How it was run: (§1)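 Run by an outside contractor using PARP or TNKS kit protocols, in duplicate, at room temperature for 1 h in histone-coated wells. The Tris·HCl pH 8.0 reaction buffer held NAD+, biotinylated NAD+, activated DNA, enzyme and compound. Streptavidin-HRP was then added for 30 min at room temperature, followed by developer reagents and a luminescence read.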

[3] = Cytotoxicity against human BRCA1-restored UWB1.289 cells assessed as reduction in cell viability after 4 to 7 days by cell-titer glo assay; assay type: cell-based
MEF [4] = test: Cytotoxicity against mouse PARP2 deficient MEF cells expressing PARP1 assessed as reduction in cell viability after 4 to 7 days by cell-titer glo assay; assay type: cell-based
MEF [5] = test: Cytotoxicity against mouse wild type MEF cells assessed as reduction in cell viability after 4 to 7 days by cell-titer glo assay; assay type: cell-based
[6] = Cytotoxicity against human BRCA1-deficient UWB1.289 cells assessed as reduction in cell viability after 4 to 7 days by cell-titer glo assay; assay type: cell-based
[7] = Safety index, ratio compound EC50 to olaparib EC50 for BRCA1 deficient human UWB1.289 cells; assay type: ADME; conditions: BRCA1-deficient UWB1.289 cells, read-out: Ratio EC50
How it was run: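 UWB1.289 cells were grown in 1:1 MEGM (bullet kit) and RPMI 1640 with 10% FBS and 1% pen/strep, at 37 °C, 5% CO2 and 15% O2. Cells were seeded at 1,000 cells/well and dosed after 24 h at 100–0.016 µM for 4–7 days. Viability was read by CellTiter-Glo luminescence and normalised to the vehicle mean.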

[8] = target: T3, Poly [ADP-ribose] polymerase tankyrase-2 (Homo sapiens, UniProt Q9H2K2); test: Inhibition of human N-terminal GST-tagged TNKS2 (667 to 1166 residues) expressed in baculovirus infected sf9 cells using histone as substrate after 1 hr by streptavidin-horseradish peroxidase-based luminescence assay
T3 sequence (Q9H2K2 whole entry): T2 sequence (whole entry)

MEF [9] = test: Cytotoxicity against mouse PARP1 deficient MEF cells assessed as reduction in cell viability after 4 to 7 days by cell-titer glo assay; assay type: cell-based
MEF [10] = test: Cytotoxicity against mouse PARP1 deficient MEF cells assessed as reduction in cell viability at 0.016 to 100 uM after 4 to 7 days by cell-titer glo assay; assay type: cell-based
How it was run: (§2)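 Cells kept at 37 °C, 5% CO2, 15% O2 in RPMI 1640 with 10% FBS and 1% penicillin/streptomycin. Seeded at 1,000 cells/well and dosed 24 h later at 100–0.016 µM. Exposure lasted 4–7 days, then viability was read by CellTiter Glo luminescence. Signal was normalized to percent survival against the mean of vehicle controls. Three repeat experiments.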

[11] = target: T4, Poly [ADP-ribose] polymerase 1 (Homo sapiens, UniProt P09874); test: Inhibition of PARP1 (unknown origin) at 10 uM; how it was run: as §1
T4 sequence (P09874 whole entry): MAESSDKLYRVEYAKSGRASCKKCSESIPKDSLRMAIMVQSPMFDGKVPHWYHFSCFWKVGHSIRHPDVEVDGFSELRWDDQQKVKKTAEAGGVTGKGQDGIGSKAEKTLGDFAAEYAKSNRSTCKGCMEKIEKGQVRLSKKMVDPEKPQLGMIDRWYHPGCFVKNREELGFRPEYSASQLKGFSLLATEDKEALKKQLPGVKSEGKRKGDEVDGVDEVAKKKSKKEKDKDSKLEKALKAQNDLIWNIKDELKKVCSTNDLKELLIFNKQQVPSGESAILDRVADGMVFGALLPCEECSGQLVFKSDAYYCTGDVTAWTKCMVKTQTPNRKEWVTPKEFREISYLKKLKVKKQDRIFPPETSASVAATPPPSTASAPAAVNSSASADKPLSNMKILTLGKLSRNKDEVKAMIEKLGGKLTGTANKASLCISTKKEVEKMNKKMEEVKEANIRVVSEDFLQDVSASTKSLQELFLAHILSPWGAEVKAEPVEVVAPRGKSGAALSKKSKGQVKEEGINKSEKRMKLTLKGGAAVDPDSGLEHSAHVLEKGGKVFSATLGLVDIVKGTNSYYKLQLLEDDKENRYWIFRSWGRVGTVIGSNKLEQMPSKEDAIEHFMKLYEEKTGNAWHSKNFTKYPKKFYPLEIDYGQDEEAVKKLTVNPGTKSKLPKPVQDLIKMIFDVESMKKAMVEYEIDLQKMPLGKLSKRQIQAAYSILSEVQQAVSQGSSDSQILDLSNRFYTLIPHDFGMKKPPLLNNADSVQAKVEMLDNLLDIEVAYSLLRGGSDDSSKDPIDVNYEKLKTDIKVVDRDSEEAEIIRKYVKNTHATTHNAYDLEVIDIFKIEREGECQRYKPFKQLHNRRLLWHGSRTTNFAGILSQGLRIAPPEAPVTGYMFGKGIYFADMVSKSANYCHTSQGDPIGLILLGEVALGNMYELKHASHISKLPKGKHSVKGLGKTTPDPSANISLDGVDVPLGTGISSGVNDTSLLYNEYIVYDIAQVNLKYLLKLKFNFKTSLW

MEF [12] = test: Cytotoxicity against mouse wild type MEF cells assessed as reduction in cell viability at 0.016 to 100 uM after 4 to 7 days by cell-titer glo assay; assay type: cell-based; how it was run: as §2
[13] = Cytotoxicity against human OVCAR8 cells assessed as cell survival at 10 uM after 4 to 7 days by cell-titer glo assay; assay type: cell-based, OVCAR-8; conditions: OVCAR8 cells, read-out: Activity
[14] = target: T4, Poly [ADP-ribose] polymerase 1; test: Binding affinity to PARP1 in human OVCAR8 cells assessed as reduction in [125I]-KX1 binding by gamma counting analysis; assay type: cell-based

Row | Compound | IC50 [1] [µM] | inhibition [2] | EC50 [3] [µM] | EC50 (MEF [4]) [µM] | EC50 (MEF [5]) [µM] | EC50 [6] [µM] | selectivity ratio [7] | IC50 [8] [µM] | EC50 (MEF [9]) [µM] | Activity (MEF [10]) [%] | inhibition [11] | Activity (MEF [12]) [%] | viability at 10 µM [13] [%] | IC50 [14] [µM]
1 | CC(C)(C)OC(=O)N1CCC2(CCN(C(=O)c3cc(Cc4n[nH]c(=O)c5ccccc45)ccc3F)C2)C1 (stereo unspecified) | 1 | Active | 7.4 | 23.4 | 17.2 | 4.2 | 20 to 40 | 0.576 | 46.4 |  |  |  |  | 
2 | CC(C)(C)OC(=O)N1CCC2(CC1)CCN(C(=O)c1cc(Cc3n[nH]c(=O)c4ccccc34)ccc1F)CC2 | 5.7 | Active | 4 | 19.2 | 16.9 | 2.7 | 20 to 40 | 2.8 | 43.4 |  |  |  |  | 
3 | O=C(c1cc(Cc2n[nH]c(=O)c3ccccc23)ccc1F)N1CC2(C1)CN(C(=O)C1CC1)C2 |  |  | 12.1 | 59.8 |  | 1.5 | 7 |  |  | < 50 | Active | < 50 | 80 | 
4 | CC(C)(C)OC(=O)N1CCC2(CC1)CCN(C(=O)c1cc(Cc3n[nH]c(=O)c4ccccc34)ccc1F)C2 | 3 | Active | 6.2 | 31.6 | 9.4 | 8.4 | 20 to 40 | 0.953 | 45.9 |  |  |  |  | 1.1
